Measured values of several laboratories.
Protocols differ between the studies behind these lines.
Cell line: UACC-257
Read-out: cell growth or viability

COc1ccc(C(=O)/C=C/c2cc3c(cc2Br)OCO3)cc1S(N)(=O)=O has an inhibition of 36% (SRB; 10 µM).
O=C1Nc2ccccc2C1=NNc1nnc2n1N=C(c1ccccc1)CS2 has an inhibition of 11% (SRB; 10 µM).
With COc1ccc(-c2ccc(-c3ccc(C(=N)N)nc3)s2)cc1Cl the GI50 was 1880 nM (SRB).
With O=C1NC(=NCc2cccs2)S/C1=C\c1ccc2ncccc2c1 the IC50 was over 10000 nM.
COc1ccc(C2=Nn3c(NN=C4C(=O)Nc5ccc(Cl)cc54)nnc3SC2)cc1 has an inhibition of 27% (SRB; 10 µM).
With O=C1NCCc2[nH]c(-c3ccncc3)cc21 the IC50 was over 10000 nM.
For COc1cc(-c2ccc(-c3ccc(C(=N)N)nc3)s2)cc(OC)c1OC, the GI50 was 2150 nM (SRB).
With COc1ccc(C(=O)/C=C/c2cccc(Cl)c2Cl)cc1S(N)(=O)=O the inhibition was 65% (SRB; 10 µM).
With NC(=O)c1cc(Cl)ccc1NC(=O)COc1ccccc1 the GI50 was over 100000 nM.
